Assay results taken from ChEMBL document CHEMBL1154198, “Chemical genetics of Plasmodium falciparum” (Nature, 2010).

How the values were obtained:
[1] = tested on: Plasmodium falciparum; assay: ST_JUDE: Plasmodium falciparum K1 EC50 (uM) as measured by SYBR green dye; format: functional, organism-based
[2] = ST_JUDE: Cytotoxicity using luciferase to measure ATP as an indicator of the viability of human Burkitt''s lymphoma lymphoblast cells (Raji); format: toxicity, cell-based
[3] = tested on: Plasmodium falciparum; assay: ST_JUDE: Cytotoxicity against Plasmodium falciparum D10 transfected with yeast DHOD; format: functional, organism-based
[4] = ST_JUDE: Cytotoxicity using luciferase to measure ATP as an indicator of the viability of human epithelial hepatocellular carcinoma cells (HepG2); format: toxicity, cell-based
[5] = tested on: Plasmodium falciparum; assay: ST_JUDE: Plasmodium falciparum 3D7 EC50 (uM) as measured by SYBR green dye; format: functional, organism-based
[6] = ST_JUDE: Cytotoxicity using luciferase to measure ATP as an indicator of the viability of human foreskin fibroblast cells (BJ); format: toxicity, cell-based
[7] = tested on: Plasmodium falciparum; assay: ST_JUDE: Cytotoxicity against Plasmodium falciparum K1; format: functional, organism-based
Method in brief: (§1)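 Asexual P. falciparum grown in human erythrocytes, exposed to compounds for 72 h, and growth read as the DNA quantity in treated versus control cultures. Dose-response run at 12 concentrations from 10 μM to 5 nM.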

[8] = tested on: Toxoplasma gondii; assay: ST_JUDE: Growth inhibition of to Toxoplasma gondii, in human U-2OS cells, as measured by luciferase.; format: functional, organism-based; settings: RH, U2OS
Method in brief: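 T. gondii parasites engineered to express luciferase; drug sensitivity read by luminescence.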

[9] = tested on: Leishmania major; assay: ST_JUDE: Cytotoxicity using Alamar Blue to measure viability of Leishmania major; format: functional, organism-based
Method in brief: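 L. major promastigotes; drug susceptibility read with Alamar Blue.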

[10] = tested on: Plasmodium falciparum; assay: ST_JUDE: Cytotoxicity against Plasmodium falciparum W2; format: functional, organism-based
[11] = ST_JUDE: Cytotoxicity using luciferase to measure ATP as an indicator of the viability of human epithelial embryonic kidney cells (HEK293); format: toxicity, cell-based
[12] = tested on: Plasmodium falciparum; assay: ST_JUDE: Cytotoxicity against Plasmodium falciparum SB-A6; format: functional, organism-based
[13] = tested on: Plasmodium falciparum; assay: ST_JUDE: Cytotoxicity against Plasmodium falciparum 3D7; format: functional, organism-based; method in brief: as §1
[14] = tested on: Plasmodium falciparum; assay: ST_JUDE: Cytotoxicity against Plasmodium falciparum Dd2; format: functional, organism-based
[15] = tested on: Plasmodium falciparum; assay: ST_JUDE: Cytotoxicity against Plasmodium falciparum V1/S; format: functional, organism-based
[16] = tested on: Trypanosoma brucei; assay: ST_JUDE: Cytotoxicity using luciferase to measure ATP as an indicator of the viability of Trypanosoma brucei; format: functional, organism-based

Compound	EC50 [1]	EC50 [5]	EC50 [2]	EC50 [3]	EC50 [4]	EC50 [6]	EC50 [7]	EC50 [8]	EC50 [9]	EC50 [10]	EC50 [11]	EC50 [12]	EC50 [13]	EC50 [14]	EC50 [15]	EC50 [16]
Cc1ccc2c(c1)N(C)/C(=C/c1cccc[n+]1C)S2	179 nM	247 nM	2.18 µM	859 nM	> 23 µM	> 23 µM	675 nM	> 12.6 µM	0.0107 µM	1110 nM	> 23 µM	1030 nM	588 nM	646 nM	566 nM	1.05 µM
COc1ccc(C2CC(=O)C3=C(C2)NC(=O)CC3c2ccc(Br)cc2)cc1OC (stereo not drawn)	650 nM	1140 nM	> 47.5 µM	1780 nM	> 47.5 µM	> 47.5 µM	1110 nM	> 26 µM	> 20.3 µM	7740 nM	> 47.5 µM	1490 nM	1040 nM	750 nM	1780 nM	25.6 µM
Cc1ccc2c(c1)S/C(=C\c1sc3ccccc3[n+]1C)N2CCO	140 nM	367 nM	3.09 µM	438 nM	> 23.7 µM	> 23.7 µM	567 nM	> 13 µM	0.112 µM	495 nM	> 23.7 µM	603 nM	548 nM	426 nM	577 nM	11 µM
CCO/C(O)=C1\C(C)=NC2=C(C(=O)CC(c3ccc(OC)c(OC)c3)C2)C1c1ccccc1C (stereo not drawn)	135 nM	102 nM	> 42.7 µM	87.7 nM	> 42.7 µM	> 42.7 µM	120 nM	> 23.4 µM	> 18.3 µM	54.9 nM	> 42.7 µM	87.5 nM	97.1 nM	96.5 nM	104 nM	> 40.9 µM
CO/C(O)=C1\C(C)=NC2=C(C(=O)CC(c3ccc(OC)c(OC)c3)C2)C1c1ccccc1C (stereo not drawn)	117 nM	424 nM	> 41.4 µM	196 nM	> 41.4 µM	> 41.4 µM	220 nM	> 22.7 µM	> 17.7 µM	225 nM	> 41.4 µM	176 nM	309 nM	577 nM	254 nM	17 µM
COc1ccc(Nc2cc(C)c3ccc(O)cc3n2)cc1	216 nM	545 nM	> 47.4 µM	1070 nM	43 µM	> 47.4 µM	241 nM	25.4 µM	> 20.3 µM	284 nM	> 47.4 µM	1230 nM	688 nM	709 nM	307 nM	> 45.4 µM
Cc1ccc(NC(=O)C2c3ccccc3C(=O)N(CC(C)C)C2c2cccs2)c(Cl)c1 (stereo not drawn)	747 nM	463 nM	> 44.1 µM	628 nM	> 44.1 µM	> 44.1 µM	> 11300 nM	> 24.1 µM	> 18.9 µM	849 nM	> 44.1 µM	741 nM	> 11300 nM	981 nM	1180 nM	8.03 µM
CC(C)c1ccccc1Oc1c(C(F)(F)F)oc2c(CN3CCN(C)CC3)c(O)ccc2c1=O	224 nM	720 nM	> 21 µM	231 nM	> 21 µM	> 21 µM	158 nM	> 11.5 µM	0.327 µM	252 nM	> 21 µM	334 nM	184 nM	1810 nM	178 nM	> 20.1 µM
CCO/C(O)=C1\C(C)=NC2=C(C(=O)CC(c3ccc(OC)c(OC)c3)C2)C1c1ccc([N+](=O)[O-])cc1 (stereo not drawn)	120 nM	177 nM	> 43.9 µM	267 nM	> 43.9 µM	> 43.9 µM	272 nM	> 24.1 µM	> 18.8 µM	239 nM	> 43.9 µM	228 nM	170 nM	600 nM	597 nM	8.23 µM

Now from value to compound, other results behind:

EC50 [1]	EC50 [5]	Compound	EC50 [2]	EC50 [3]	EC50 [4]	EC50 [6]	EC50 [7]	EC50 [8]	EC50 [9]	EC50 [10]	EC50 [11]	EC50 [12]	EC50 [13]	EC50 [14]	EC50 [15]	EC50 [16]
284 nM	196 nM	CC(=O)c1cccc(NC(=O)C2c3ccccc3C(=O)N(CC(C)C)C2c2cccs2)c1 (stereo not drawn)	> 43.2 µM	411 nM	> 43.2 µM	> 43.2 µM	358 nM	> 23.7 µM	> 18.5 µM	> 11100 nM	> 43.2 µM	414 nM	363 nM	392 nM	371 nM	5.85 µM
364 nM	232 nM	CSC(=S)N/N=C(\c1ccccc1)c1ccccn1	0.0334 µM	398 nM	> 42.9 µM	> 42.9 µM	862 nM	1.64 µM	> 18.4 µM	> 11000 nM	> 42.9 µM	331 nM	563 nM	0.8 nM	404 nM	2.21 µM
1190 nM	1280 nM	O=[N+]([O-])c1cc(CN2CCN(c3cccc(C(F)(F)F)c3)CC2)c2cccnc2c1O	> 31.9 µM	1080 nM	> 31.9 µM	> 31.9 µM	> 8180 nM	> 17.5 µM	> 13.6 µM	> 8180 nM	> 31.9 µM	642 nM	676 nM	791 nM	> 8180 nM	1.35 µM
877 nM	1450 nM	O=C(c1ccccc1)N1CCN(c2ccccc2NC(=O)C(Cl)(Cl)Cl)CC1	> 33.7 µM	4190 nM	> 33.7 µM	> 33.7 µM	838 nM	> 18.4 µM	> 14.4 µM	> 8650 nM	> 33.7 µM	1340 nM	918 nM	2770 nM	1110 nM	26.8 µM
